According to ChEMBL document CHEMBL4837188, “Identification of Novel Tricyclic Benzo[1,3]oxazinyloxazolidinones as Potent Antibacterial Agents with Excellent Pharmacokinetic Profiles against Drug-Resistant Pathogens” (J Med Chem, 2021):
pIC50: −log10 of the molar value. ≈ marks a conversion by molar mass, not a printed value.

Columns and labels:
[1] = Inhibition of mitochondrial protein synthesis in […] H9C2 cells after 5 days by ELISA; format: functional, cell-based; settings: Rattus norvegicus, H9c2, 120 h
Procedure, shortened: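 H9C2 cells in DMEM with 10% FBS, glutamine and NEAA, seeded at 1500 cells/well. After 18 h, compounds added at final 200 to 0.03 μM in nine 3-fold steps, then 5 days at 37 °C, 5% CO2. Negative control 0.5% DMSO. Mitochondrial protein synthesis read by MitoBiogenesis In-Cell ELISA; IC50 fitted.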

[2] = Elimination half life in BALB/c mouse at 10 mg/kg, po measured upto 24 hrs by LC-MS/MS analysis; format: ADME, organism-based; settings: in vivo, read-out: beta t1/2 (converted)
Procedure, shortened: (§1)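 Female BALB/c mice, 16−21 g, three per route. Oral dosing at 10 mg/kg as a 5 mg/mL suspension in 0.5% carboxymethyl cellulose. IV dosing at 1 mg/kg as a 1 mg/mL solution in 10% DMSO/50% PEG400/40% water. Blood sampled 15 min to 24 h after oral dosing and 5 min to 24 h after iv. LC/MS/MS quantification in ESI positive mode. Noncompartmental analysis; F = (AUCpo×dose_iv)/(AUCiv×dose_po)×100%.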

[3] = MRT (0 to infinity) in BALB/c mouse at 1 mg/kg, iv measured upto 24 hrs by LC-MS/MS analysis; format: ADME, organism-based; settings: in vivo; procedure, shortened: as §1
[4] = MRT (0 to infinity) in BALB/c mouse at 10 mg/kg, po measured upto 24 hrs by LC-MS/MS analysis; format: ADME, organism-based; settings: in vivo; procedure, shortened: as §1
[5] = target: T1, Amine oxidase [flavin-containing] A (Homo sapiens, UniProt P21397); assay: Inhibition of MAO-A (unknown origin) using kynuramine as substrate preincubated for 5 mins with substrate followed by enzyme addition and measured after 15 mins by LC-MS/MS analysis
T1 sequence (P21397 whole entry): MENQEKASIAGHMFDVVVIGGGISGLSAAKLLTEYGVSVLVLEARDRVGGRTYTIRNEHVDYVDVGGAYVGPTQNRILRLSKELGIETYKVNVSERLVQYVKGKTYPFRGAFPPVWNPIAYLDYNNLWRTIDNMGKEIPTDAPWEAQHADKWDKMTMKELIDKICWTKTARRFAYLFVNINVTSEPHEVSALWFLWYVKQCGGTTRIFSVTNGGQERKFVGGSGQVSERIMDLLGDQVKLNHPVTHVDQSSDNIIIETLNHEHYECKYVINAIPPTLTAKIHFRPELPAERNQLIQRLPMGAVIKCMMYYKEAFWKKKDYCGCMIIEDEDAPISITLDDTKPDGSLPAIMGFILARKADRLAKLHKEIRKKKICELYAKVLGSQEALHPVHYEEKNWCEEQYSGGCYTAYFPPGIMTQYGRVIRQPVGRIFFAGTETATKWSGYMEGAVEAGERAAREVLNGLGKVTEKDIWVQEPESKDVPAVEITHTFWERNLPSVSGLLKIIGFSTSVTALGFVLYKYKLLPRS
Procedure, shortened: (§2)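 Recombinant MAO-A (0.01 mg/mL working solution) or MAO-B (0.04 mg/mL working solution) in phosphate buffer. Kynuramine 40 μM working solution. Compound or DMSO preincubated with substrate for 5 min at 37 °C; enzyme then added and incubated 15 min at 37 °C. Reaction quenched. Product 4-hydroxyquinoline (printed as 4-hydroxyquinolinol) measured by LC−MS/MS. Six concentrations in 4-fold dilutions; IC50 from % inhibition versus vehicle.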

Enterococcus faecium [6] = assay: Antibacterial activity against linezolid resistant Enterococcus faecium 13549 assessed as bacterial growth inhibition after 18 hrs by broth microdilution method; format: functional
Enterococcus faecium [7] = assay: Antibacterial activity against Enterococcus faecium ATCC 49624 assessed as bacterial growth inhibition after 18 hrs by broth microdilution method; format: functional
Procedure, shortened: (§3)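 Broth microdilution in 96-well plates. Media: cation-adjusted Mueller−Hinton broth for S. aureus, brain heart infusion for VRE, Mueller−Hinton broth for the other strains. Incubated at 37 °C for 18 h, then A600 read. Percent growth inhibition calculated against 1% DMSO vehicle.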

Enterococcus = assay: Antibacterial activity against vancomycin resistant Enterococcus assessed as bacterial growth inhibition after 18 hrs by broth microdilution method; format: functional
[8] = Metabolic stability in pooled human liver microsomes assessed as substrate remaining in presence of NADPH incubated for 30 mins by LC-MS analysis; format: ADME, Microsome; settings: read-out: Stabilty
Procedure, shortened: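 Microsomes from male CD-1 mouse or pooled human, 1 mg/mL protein in 0.05 M phosphate buffer pH 7.4. Compound at final 0.1 μM with DMSO cosolvent. Incubated at 37 °C with 1 mM NADPH, or with buffer in place of NADPH. Sampled at 0 and 30 min and quenched with acetonitrile. LC−MS measurement; substrate remaining at 30 min normalized to time zero.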

[9] = target: T2, Amine oxidase [flavin-containing] B (Homo sapiens, UniProt P27338); assay: Inhibition of MAO-B (unknown origin) using kynuramine as substrate preincubated for 5 mins with substrate followed by enzyme addition and measured after 15 mins by LC-MS/MS analysis; procedure, shortened: as §2
T2 sequence (P27338 whole entry): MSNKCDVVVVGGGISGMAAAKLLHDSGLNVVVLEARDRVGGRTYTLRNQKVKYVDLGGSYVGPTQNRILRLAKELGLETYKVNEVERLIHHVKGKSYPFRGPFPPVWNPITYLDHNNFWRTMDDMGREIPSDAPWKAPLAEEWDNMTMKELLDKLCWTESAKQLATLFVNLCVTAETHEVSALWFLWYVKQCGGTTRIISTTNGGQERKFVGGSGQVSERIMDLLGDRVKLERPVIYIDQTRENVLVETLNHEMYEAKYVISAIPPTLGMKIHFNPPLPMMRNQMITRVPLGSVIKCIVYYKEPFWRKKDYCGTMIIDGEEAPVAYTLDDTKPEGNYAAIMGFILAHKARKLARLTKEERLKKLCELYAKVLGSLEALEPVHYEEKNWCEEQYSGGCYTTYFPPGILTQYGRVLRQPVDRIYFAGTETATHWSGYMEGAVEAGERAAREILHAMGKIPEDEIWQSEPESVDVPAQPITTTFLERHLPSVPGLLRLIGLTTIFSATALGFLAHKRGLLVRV

Staphylococcus capitis = assay: Antibacterial activity against linezolid resistant Staphylococcus capitis assessed as bacterial growth inhibition after 18 hrs by broth microdilution method; format: functional
Bacillus subtilis = assay: Antibacterial activity against Bacillus subtilis 168 assessed as inhibition of bacterial growth incubated for 18 hrs by broth microdilution method; format: functional; procedure, shortened: as §3
[10] = Cmax in BALB/c mouse at 1 mg/kg, iv measured upto 24 hrs by LC-MS/MS analysis; format: ADME, organism-based; set-up: route intravenous, dose 1 mg/kg, time <=24; settings: in vivo; procedure, shortened: as §1
Escherichia coli = assay: Antibacterial activity against Escherichia coli 25922 assessed as inhibition of bacterial growth incubated for 18 hrs by broth microdilution method; format: functional; settings: ATCC 25922; procedure, shortened: as §3
Staphylococcus aureus = assay: Antibacterial activity against methicillin resistant Staphylococcus aureus assessed as bacterial growth inhibition after 18 hrs by broth microdilution method; format: functional
[11] = Apparent volume of distribution in BALB/c mouse at 1 mg/kg, iv measured upto 24 hrs by LC-MS/MS analysis; format: ADME, organism-based; settings: in vivo, read-out: Vz; procedure, shortened: as §1
[12] = Cmax in BALB/c mouse at 10 mg/kg, po measured upto 24 hrs by LC-MS/MS analysis; format: ADME, organism-based; set-up: route oral, dose 10 mg/kg, time <=24; settings: in vivo; procedure, shortened: as §1

For `CC(=O)NC[C@@H]1OC(=O)N2Cc3cc(-c4ccc(C#N)nc4)c(F)cc3O[C@@H]12`, the pIC50 [1] was 5.79, the half-life [2] was 3.76 h and the MRT inf [3] was 4.71 h. For the same compound, the MRT inf [4] was 5.86 h, the pIC50 [5] was < 4.30 and the MIC (Enterococcus faecium [6]) was 2 µg/mL (≈ 5.23 µM). It also gave an MIC (Enterococcus faecium [7]) of 1 µg/mL (≈ 2.62 µM), an MIC (Enterococcus) of 0.25 µg/mL (≈ 0.654 µM) and a remaining at 0.5 h [8] of 118%. The pIC50 [9] was 5.22, the MIC (Staphylococcus capitis) was 2 µg/mL (≈ 5.23 µM) and the MIC (Bacillus subtilis) was 0.125 µg/mL (≈ 0.327 µM). For the same compound, the Cmax [10] was 1790 ng/mL, the MIC (Escherichia coli) was > 64 µg/mL and the MIC (Staphylococcus aureus) was 0.25 µg/mL (≈ 0.654 µM). The Vd [11] was 0.762 L/kg and the Cmax [12] was 10300 ng/mL.
